Legend:
[1] = target: murine TLR2 (Mus musculus, UniProt Q9QUN7); test: murine TLR2-specific NF-κB reporter gene assay; type: cell-based; conditions: for mTLR2-agonistic activity (in words): murine TLR2 reporter gene assay
Outline: (§1)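 HEK-Blue reporter cells with NF-κB-driven secreted alkaline phosphatase (sAP) were plated at ~10⁵ cells/mL and grown to confluency. They were then stimulated for 12 h with serially diluted test compound. Extracellular sAP in the supernatant was read spectrophotometrically at 620 nm using an alkaline phosphatase-specific chromogen in the detection medium. Samples were run in quadruplicate, with means and standard deviations shown.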

[2] = target: T1, human TLR2 (Homo sapiens, UniProt O60603); test: human TLR2-specific NF-κB reporter gene assay; type: cell-based; conditions: for absolute magnitude of TLR2-induced NF-κB activation (in words): Fig. 1
T1 sequence (O60603 21-784): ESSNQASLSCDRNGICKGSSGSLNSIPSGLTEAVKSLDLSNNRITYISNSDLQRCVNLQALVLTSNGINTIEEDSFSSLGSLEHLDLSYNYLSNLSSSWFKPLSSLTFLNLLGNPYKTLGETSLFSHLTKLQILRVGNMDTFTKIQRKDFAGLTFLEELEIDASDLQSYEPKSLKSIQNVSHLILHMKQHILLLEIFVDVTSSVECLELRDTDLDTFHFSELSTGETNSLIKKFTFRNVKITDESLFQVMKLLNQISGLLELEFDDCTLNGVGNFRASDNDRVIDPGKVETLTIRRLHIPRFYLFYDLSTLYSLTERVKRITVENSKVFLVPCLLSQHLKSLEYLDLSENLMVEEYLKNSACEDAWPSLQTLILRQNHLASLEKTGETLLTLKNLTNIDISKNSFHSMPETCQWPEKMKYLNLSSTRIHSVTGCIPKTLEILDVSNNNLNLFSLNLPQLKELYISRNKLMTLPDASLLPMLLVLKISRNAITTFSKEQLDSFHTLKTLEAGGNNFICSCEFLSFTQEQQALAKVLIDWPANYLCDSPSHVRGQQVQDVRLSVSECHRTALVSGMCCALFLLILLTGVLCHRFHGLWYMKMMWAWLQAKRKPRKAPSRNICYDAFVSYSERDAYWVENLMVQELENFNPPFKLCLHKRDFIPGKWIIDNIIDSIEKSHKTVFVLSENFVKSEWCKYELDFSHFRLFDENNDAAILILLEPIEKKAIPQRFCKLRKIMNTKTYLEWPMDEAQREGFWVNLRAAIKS
Outline: as §1

[3] = target: T1, human TLR2; conditions: cited from earlier work

Chain of murine TLR2 (Q9QUN7 25-784): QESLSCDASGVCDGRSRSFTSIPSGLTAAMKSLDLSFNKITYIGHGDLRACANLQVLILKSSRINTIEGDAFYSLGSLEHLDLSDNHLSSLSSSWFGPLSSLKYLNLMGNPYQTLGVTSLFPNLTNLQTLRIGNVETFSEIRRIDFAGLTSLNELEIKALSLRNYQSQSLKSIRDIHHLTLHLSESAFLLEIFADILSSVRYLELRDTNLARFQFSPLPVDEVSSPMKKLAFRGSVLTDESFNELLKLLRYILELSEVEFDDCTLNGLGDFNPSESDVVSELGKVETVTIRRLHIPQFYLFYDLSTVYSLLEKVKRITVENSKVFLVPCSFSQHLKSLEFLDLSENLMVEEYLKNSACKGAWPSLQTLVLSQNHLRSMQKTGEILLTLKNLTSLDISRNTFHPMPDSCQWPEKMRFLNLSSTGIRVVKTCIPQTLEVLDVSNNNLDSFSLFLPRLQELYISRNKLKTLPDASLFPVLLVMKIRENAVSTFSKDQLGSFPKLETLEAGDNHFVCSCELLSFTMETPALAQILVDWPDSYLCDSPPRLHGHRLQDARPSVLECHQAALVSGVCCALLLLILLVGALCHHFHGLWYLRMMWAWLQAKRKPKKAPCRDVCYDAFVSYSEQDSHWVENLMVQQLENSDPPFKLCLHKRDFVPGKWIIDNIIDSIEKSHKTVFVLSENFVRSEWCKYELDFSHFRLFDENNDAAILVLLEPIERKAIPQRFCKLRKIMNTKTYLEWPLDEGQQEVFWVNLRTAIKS

Q: For CCCCCCCCCCCCCCCCCC(=O)OCCSC[C@H](N)C(=O)N[C@@H](CO)C(=O)OC [Compound 6e, 2-(((R)-2-amino-3-(((S)-3-hydroxy-1-methoxy-1-oxopropan-2-yl)amino)-3-oxopropyl)thio)ethyl stearate], which “mTLR2-agonistic activity (in words)” value [1] is on record?
A: entirely inactive

Q: With CCCCCCCCCCCCCCCC(=O)OCCSC[C@H](N)C(=O)N[C@@H](COC(C)=O)C(=O)OC [Compound 14a, 2-(((R)-3-(((S)-3-acetoxy-1-methoxy-1-oxopropan-2-yl)amino)-2-amino-3-oxopropyl)thio)ethyl palmitate] as the compound, how does the “hTLR2-agonistic activity (in words)” value [2] read?
A: virtually indistinguishable from that of 6d

Q: For COC(=O)[C@H](CO)NC(=O)[C@@H](N)CSCCOC(=O)c1ccc(-c2ccccc2)cc1 [Compound 6f, 2-(((R)-2-amino-3-(((S)-3-hydroxy-1-methoxy-1-oxopropan-2-yl)amino)-3-oxopropyl)thio)ethyl [1,1'-biphenyl]-4-carboxylate], which “hTLR2-agonistic activity (in words)” value [2] is on record?
A: complete absence of activity

Q: Which “TLR2-agonistic activity (in words), previously identified” value [3] does the source give for CCCCCCCCCCCCCCCC(=O)OCCCSC[C@H](N)C(=O)N[C@@H](CO)C(=O)OC [Compound 15, 3-((R)-2-amino-3-((S)-3-hydroxy-1-methoxy-1-oxopropan-2-ylamino)-3-oxopropylthio)propyl palmitate] here?
A: inactive

Q: For CCCCCCCCCCCCCCCC(=O)OCCSC[C@H](NC(=O)C(F)(F)F)C(=O)N[C@@H](CO)C(=O)OC [Compound 11h, 2-(((R)-3-(((S)-3-hydroxy-1-methoxy-1-oxopropan-2-yl)amino)-3-oxo-2-(2,2,2-trifluoroacetamido)propyl)thio)ethyl palmitate], which “absolute magnitude of TLR2-induced NF-κB activation (in words)” value [2] is on record?
A: low magnitude of NF-κB activation

Q: For CCCCCCCCCCCCCCCC(=O)OCCSC[C@H](N)C(=O)N[C@@H](CO)C(=O)OC [Compound 6d], which “specificity for human versus murine TLR2 (in words)” value ([1]; human and murine TLR2 reporter gene assays) is on record?
A: exquisite specificity in activating human TLR2 (hTLR2), but not murine TLR2 (mTLR2)

Q: What about the “mTLR2-agonistic activity (in words)” value [1] of the same compound?
A: entirely inactive

Q: For CCCCCCCCCCCCCCNCC(=O)OCCSC[C@H](N)C(=O)N[C@@H](CO)C(=O)OC [Compound 10b, (S)-methyl 2-((R)-2-amino-3-((2-(2-(tetradecylamino)acetoxy)ethyl)thio)propanamido)-3-hydroxypropanoate], which “hTLR2-agonistic activity (in words)” value [2] is on record?
A: completely inactive

Q: Which “hTLR2-agonistic activity (in words)” value [2] does the source give for COC(=O)[C@H](CO)NC(=O)[C@@H](N)CSCCOC(=O)c1cccc(-c2ccccc2)c1 [Compound 6g, 2-(((R)-2-amino-3-(((S)-3-hydroxy-1-methoxy-1-oxopropan-2-yl)amino)-3-oxopropyl)thio)ethyl [1,1'-biphenyl]-3-carboxylate] here?
A: complete absence of activity

Q: Which “hTLR2-agonistic activity (in words)” value [2] does the source give for CCCCCCCCCCCCCCCC(=O)N[C@@H](CSCCOC(=O)CCCCCCCCCCCCCCC)C(=O)N[C@@H](CO)C(=O)OC [Compound 11g, 2-(((R)-3-(((S)-3-hydroxy-1-methoxy-1-oxopropan-2-yl)amino)-3-oxo-2-palmitamidopropyl)thio)ethyl palmitate] here?
A: complete loss of activity

Q: With CCCCCCCCCCCCCCCC(=O)OCCCSC[C@H](NC(C)=O)C(=O)N[C@@H](CO)C(=O)OC [Compound 16, 3-(((R)-2-acetamido-3-(((S)-3-hydroxy-1-methoxy-1-oxopropan-2-yl)amino)-3-oxopropyl)thio)propyl palmitate] as the compound, how does the “hTLR2-agonistic activity (in words)” value [2] read?
A: active, albeit much weaker in potency than 11d

Q: For CCCCCCCCCCCCCCCC(=O)OCCSC[C@H](NC(C)=O)C(=O)N[C@@H](CO)C(=O)OC [Compound 11d, 2-(((R)-2-acetamido-3-(((S)-3-hydroxy-1-methoxy-1-oxopropan-2-yl)amino)-3-oxopropyl)thio)ethyl palmitate], which “absolute magnitude of TLR2-induced NF-κB activation (in words)” value [2] is on record?
A: far greater

Q: Which “hTLR2-agonistic activity (in words)” value [2] does the source give for CCCCCCCCCCCCCCN(CCCCCCCCCCCCCC)CC(=O)OCCSC[C@H](N)C(=O)N[C@@H](CO)C(=O)OC [Compound 10a, (S)-methyl 2-((R)-2-amino-3-((2-(2-(ditetradecylamino)acetoxy)ethyl)thio)propanamido)-3-hydroxypropanoate] here?
A: completely inactive

Reference: publication PMC3325328 (Journal of Medicinal Chemistry, 2012)
